Screening data deposited in PubChem by The Scripps Research Institute Molecular Screening Center.
LEDGF integ inh – blocks HIV-1 LEDGF/p75-dependent DNA integration | AID 743269 | inhibition, % at 3.7 µM | TR-FRET IN-LEDGF/p75 DNA integration, Eu/Cy5 | actives 0.64% (n = 370,000);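 active means inhibition above the screen-wide mean plus 3 SD, cut at about 13% in these data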;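 further: signal is the Cy5 over europium emission ratio at 671 and 618 nm; 0% = plate median of compound wells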
UHRF1 MBD2 ctr – blocks human UHRF1 binding to methylated DNA; inhibition, % at 4.4 µM; Q96T88; actives 0.75% (n = 370,000); UHRF1 binding to methylated oligo, TR-FRET; in the data active means inhibition above about 21%;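 further: UHRF1 SRA domain binding a hemimethylated CpG hairpin DNA probe; 0% = median of test compound wells and 100% = reference inhibitor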
Target sequence (Q96T88 whole entry, looked up, the tested form may be a part): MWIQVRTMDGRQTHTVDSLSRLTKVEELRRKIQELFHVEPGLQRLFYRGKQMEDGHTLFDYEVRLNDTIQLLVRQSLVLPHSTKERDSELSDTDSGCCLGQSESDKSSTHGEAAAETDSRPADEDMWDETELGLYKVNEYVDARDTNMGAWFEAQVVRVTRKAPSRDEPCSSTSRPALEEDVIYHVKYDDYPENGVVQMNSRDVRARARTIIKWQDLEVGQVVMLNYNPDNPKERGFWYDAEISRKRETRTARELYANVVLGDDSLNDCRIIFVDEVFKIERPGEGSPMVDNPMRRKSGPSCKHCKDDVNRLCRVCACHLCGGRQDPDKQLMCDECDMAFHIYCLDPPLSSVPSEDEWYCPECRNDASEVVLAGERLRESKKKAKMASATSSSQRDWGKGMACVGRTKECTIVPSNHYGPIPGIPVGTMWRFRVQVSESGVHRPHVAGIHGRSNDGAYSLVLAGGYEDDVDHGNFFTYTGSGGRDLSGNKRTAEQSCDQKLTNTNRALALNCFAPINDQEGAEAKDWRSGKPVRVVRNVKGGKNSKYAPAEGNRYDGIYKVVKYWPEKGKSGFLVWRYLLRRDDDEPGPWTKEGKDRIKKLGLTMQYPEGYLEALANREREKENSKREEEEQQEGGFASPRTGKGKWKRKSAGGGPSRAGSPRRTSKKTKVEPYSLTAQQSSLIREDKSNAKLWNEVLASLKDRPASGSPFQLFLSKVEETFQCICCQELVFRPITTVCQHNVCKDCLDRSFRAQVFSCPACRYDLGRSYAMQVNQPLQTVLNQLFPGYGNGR
MBD2 inh – blocks human MBD2 binding to methylated DNA. Q9UBB5. TR-FRET, MBD2 binding to methylated oligonucleotide. inhibition, % at 4.4 µM. actives 0.31% (n = 370,000). AID 686964; in the data active means inhibition above about 13%
TDP2 absorb – blocks human TDP2 phosphodiesterase activity. inhibition, % at 12.8 µM. recombinant TDP2, T5PNP hydrolysis, p-nitrophenol absorbance 415 nm. O95551. actives 0.34% (n = 370,000);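 active means inhibition above the mean of all tested compounds plus 3 SD, set per campaign, cut at about 25% in these data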;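 further: 0% = DMSO with enzyme and 100% = buffer with substrate but no TDP2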
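System – recombinant human TDP2 · Amount – 120 nM TDP2 per well · Buffer or medium – Mg2+-containing Tris-HCl buffer, pH 7.5 · Reagent – T5PNP substrate, 5 mM · Dosing – 12.8 µM single point, 1% DMSO · Incubation – 2 h at 37 °C · Measured by – epi absorbance · Read-out basis – percent inhibition · Benchmarks – high control without enzyme, low control DMSO plus TDP2 · Repeats – singlicate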
Starred values were filed as active, the others as inactive. An excerpt weighted towards active compounds, which were near 1.6% of everything screened.

How did Cc1ccc(NC(=O)C2CCN(S(=O)(=O)c3ccc4c(c3)OCCCO4)CC2)nc1 do in these assays?
LEDGF integ inh: -1.0; UHRF1 MBD2 ctr: 33.7*; MBD2 inh: 5.5; TDP2 absorb: 2.5

What do the screens show for `COc1ccc(-n2nnnc2C(c2cc3ccccc3o2)N2CCN(C/C=C/c3ccccc3)CC2)cc1` (stereo not drawn)?
LEDGF integ inh: 10.4; UHRF1 MBD2 ctr: 22.6*; MBD2 inh: 5.3; TDP2 absorb: -11.1

Results for COc1ccc2c(c1)Cc1sc(NC(=O)c3ccccc3)nc1-2 ?
LEDGF integ inh: 7.8; UHRF1 MBD2 ctr: -7.8; MBD2 inh: -9.6; TDP2 absorb: 18.9

What do the screens show for `CCCCOCCCNC(=O)C[C@H]1C[C@@]2(C(=O)OC)C(=C[C@H](C(C)C)O[C@@H]2C2CC2)N(Cc2ccc3c(c2)OCO3)C1=O`?
LEDGF integ inh: 0.3; UHRF1 MBD2 ctr: 0.3; MBD2 inh: -1.1; TDP2 absorb: -12.2

Results for O=C(N/N=C\C=C\c1ccc2c(c1)OCO2)c1cccnc1 ?
LEDGF integ inh: -2.1; UHRF1 MBD2 ctr: 32.7*; MBD2 inh: -3.8; TDP2 absorb: -12.5

What do the screens show for `CCOC(=O)COc1c(/C=N\OC)cc(Cl)cc1OC`?
LEDGF integ inh: 1.3; UHRF1 MBD2 ctr: 5.2; MBD2 inh: 1.5; TDP2 absorb: -12.5

Results for O=C(CCCCC(=O)NCc1cccs1)NCc1cccs1 ?
LEDGF integ inh: 3.4; UHRF1 MBD2 ctr: 22.7*; MBD2 inh: 11.5; TDP2 absorb: 11.5

What do the screens show for `CC(C)(C)c1cc(CCC(=O)NCCc2ccccn2)cc(C(C)(C)C)c1O`?
LEDGF integ inh: -3.8; UHRF1 MBD2 ctr: 1.1; MBD2 inh: 1.8; TDP2 absorb: -11.6

Results for CC(C)CCn1c(SCC(=O)Nc2ccccc2C(F)(F)F)nc2nccnc2c1=O ?
LEDGF integ inh: 5.0; UHRF1 MBD2 ctr: 22.3*; MBD2 inh: 4.8; TDP2 absorb: -11.2

What do the screens show for `O=C(Cc1cccs1)N(Cc1ccco1)C1(C(=O)NC2CCCCC2)CCCCC1`?
LEDGF integ inh: 0.4; UHRF1 MBD2 ctr: -2.0; MBD2 inh: -6.3; TDP2 absorb: 13.7

What do the screens show for `CCNC1=C(Cl)C(=O)c2ccccc2C1=O`?
LEDGF integ inh: 2.8; UHRF1 MBD2 ctr: -24.0; MBD2 inh: -22.8; TDP2 absorb: 9.6

Results for CC(C)CN1C(=O)C[C@@]2(C(=O)N(C)c3ccc(NS(=O)(=O)c4ccc(F)cc4)cc32)C1c1ccccc1 (stereo partly drawn) ?
LEDGF integ inh: -0.6; UHRF1 MBD2 ctr: 3.2; MBD2 inh: -4.2; TDP2 absorb: 8.0

What do the screens show for `CC(OC(=O)c1cc(O)c2ccccc2c1O)C(=O)Nc1ccc(C(N)=O)cc1` (stereo not drawn)?
LEDGF integ inh: 14.5*; UHRF1 MBD2 ctr: -0.7; MBD2 inh: -13.0; TDP2 absorb: 47.4*

How did CCCN1C(=O)c2[nH]nc(-c3ccccc3)c2C1c1ccc(C)cc1 (stereo not drawn) do in these assays?
LEDGF integ inh: 4.8; UHRF1 MBD2 ctr: -3.4; MBD2 inh: -5.5; TDP2 absorb: 1.9

Results for Cc1cccc(Nc2ncnc3onc(-c4cccc(Cl)c4)c23)c1C ?
LEDGF integ inh: 1.3; UHRF1 MBD2 ctr: 24.2*; MBD2 inh: -1.0; TDP2 absorb: 1.1

Results for CN1Cc2sc(NC(=S)NC(=O)c3ccccc3)c(C#N)c2CC1(C)C ?
LEDGF integ inh: -8.5; UHRF1 MBD2 ctr: 29.4*; MBD2 inh: 20.8*; TDP2 absorb: -17.9

Results for Cc1cc(C)cc(CC(=O)N2CCC2(C)C(=O)NS(=O)(=O)c2cccc(F)c2)c1 (stereo not drawn) ?
LEDGF integ inh: -4.3; UHRF1 MBD2 ctr: 21.2*; MBD2 inh: -1.4; TDP2 absorb: -1.0

Results for CCOc1cc(C(=O)Nc2ccc3c(c2)OCO3)ccc1OCCOc1ccccc1Cl ?
LEDGF integ inh: 2.3; UHRF1 MBD2 ctr: 1.5; MBD2 inh: 2.5; TDP2 absorb: 10.5

What do the screens show for `O=C(NCCO)C1(C(=O)C2CC2)CC(c2ccccn2)=NO1` (stereo not drawn)?
LEDGF integ inh: 0.2; UHRF1 MBD2 ctr: 2.1; MBD2 inh: 4.4; TDP2 absorb: 4.3

What do the screens show for `CC(=O)Nc1ccc(Sc2ccccc2C(=O)O)cn1`?
LEDGF integ inh: 1.0; UHRF1 MBD2 ctr: 21.2*; MBD2 inh: 12.4; TDP2 absorb: 13.3

How did CCOC(=O)C1CCN(C(=O)C(C)Sc2ccc(Cl)cc2)CC1 (stereo not drawn) do in these assays?
LEDGF integ inh: 6.7; UHRF1 MBD2 ctr: 23.4*; MBD2 inh: 8.6; TDP2 absorb: 8.9

What do the screens show for `COC(=O)CSc1nn(-c2ccc(F)cc2)c(=S)s1`?
LEDGF integ inh: -1.7; UHRF1 MBD2 ctr: 21.4*; MBD2 inh: 6.5; TDP2 absorb: -7.9

What do the screens show for `O=C(CSc1nnnn1C1CCCC1)N1CCCc2ccccc21`?
LEDGF integ inh: 6.5; UHRF1 MBD2 ctr: 29.2*; MBD2 inh: 10.0; TDP2 absorb: 7.9

What do the screens show for `CCN(CC)CCCN1C=C2C(=O)C(C)(OC(=O)CCC(=O)OC)C(=O)C=C2C=C1C1CC1` (stereo not drawn)?
LEDGF integ inh: 2.3; UHRF1 MBD2 ctr: 1.4; MBD2 inh: 0.0; TDP2 absorb: 20.9

How did O=C(CCC1CCCC1)NCc1cccs1 do in these assays?
LEDGF integ inh: -2.2; UHRF1 MBD2 ctr: -2.2; MBD2 inh: -5.8; TDP2 absorb: -9.0

What do the screens show for `COc1ccc(C(=O)C2(C(=O)NC3CCCC3)CC(c3ccccc3C(F)(F)F)=NO2)cc1` (stereo not drawn)?
LEDGF integ inh: -0.1; UHRF1 MBD2 ctr: 1.0; MBD2 inh: 1.9; TDP2 absorb: 10.7

How did CCCN1CCCCC(NC(=O)c2ccc(C)cc2C)C1=O (stereo not drawn) do in these assays?
LEDGF integ inh: -4.1; UHRF1 MBD2 ctr: 1.1; MBD2 inh: -0.4; TDP2 absorb: 1.7

How did Cc1ccc(C)c(C(C)NC(=O)c2ccccc2Br)c1 (stereo not drawn) do in these assays?
LEDGF integ inh: -3.1; UHRF1 MBD2 ctr: 21.6*; MBD2 inh: 0.0; TDP2 absorb: -4.9

What do the screens show for `CC(OC(=O)Cn1[nH]c(=O)c2ccccc2c1=O)C(=O)Nc1ccc(F)cc1Cl` (stereo not drawn)?
LEDGF integ inh: 7.4; UHRF1 MBD2 ctr: 49.8*; MBD2 inh: 13.0; TDP2 absorb: 11.4

What do the screens show for `Cc1ccc(C)n1-c1cc([N+](=O)[O-])ccc1-n1ccnc1`?
LEDGF integ inh: -1.5; UHRF1 MBD2 ctr: -1.4; MBD2 inh: -0.8; TDP2 absorb: -15.7

Results for COc1cc(C2=NOC(C(=O)Nc3c(C)n(C)n(-c4ccccc4)c3=O)C2)cc(OC)c1OC (stereo not drawn) ?
LEDGF integ inh: 3.5; UHRF1 MBD2 ctr: 24.1*; MBD2 inh: 12.6; TDP2 absorb: 15.5

How did CCCc1nc2c3ccccc3ccn2c1Cc1ccccc1OC do in these assays?
LEDGF integ inh: 2.6; UHRF1 MBD2 ctr: 20.3; MBD2 inh: 1.3; TDP2 absorb: -2.9
